The values below come from publication PMC9313898 (Journal of Thrombosis and Haemostasis, 2022).

Data set [1] deals with New Zealand White rabbits. The data set is described as follows: Arterial thrombosis. As to conditions: rabbit carotid artery FeCl2. Type of data set: in vivo.
Data set [2] deals with New Zealand White rabbits. Kind of data set: Ear bleeding time in the arterial FeCl2-injury rabbit model. Type of data set: in vivo.
Data set [3] deals with APTT in rabbit plasma. Kind of data set: APTT clotting time in rabbit plasma. It counts as biochemical. As to conditions: mean, n = 2–9. Put shortly:
(§1)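 Plasma came from untreated donor animals, collected into citrate, centrifuged at 2500 ×g for 20 min at 4°C, and stored at −20°C. Plasma was incubated with test compound (0–37.5 µM) for 3 min at 37°C, then with kaolin/cephalin APTT reagent for 3 min. Clotting was started with 0.025 M CaCl₂ and timed on an automated coagulometer. EC₁₅₀ is the concentration giving a 1.5‑fold APTT increase.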

For the next data set, the system named is APTT in dog plasma. The data set is described as follows: APTT clotting time in dog plasma. It counts as biochemical. The following applies: mean, n = 2–9. Put shortly: as §1
The test system of a further data set is APTT in pig plasma. Kind of data set: APTT clotting time in pig plasma. The following applies: mean, n = 2–9. Type of data set: biochemical. In outline: as §1
Data set [4] concerns APTT in guinea pig plasma. The data set is described as follows: APTT clotting time in guinea pig plasma. The following applies: mean, n = 2–9. It counts as biochemical. Put shortly: as §1
For the next data set, the system named is APTT in mouse plasma. The data set is described as follows: APTT clotting time in mouse plasma. The following applies: mean, n = 2–9. It counts as biochemical. In outline:
as §1

The next data set deals with APTT in rat plasma. Kind of data set: APTT clotting time in rat plasma. It counts as biochemical. As to conditions: mean, n = 2–9. In outline:
as §1

The test system of data set [5] is APTT in plasma of monkeys. Kind of data set: APTT clotting time in monkey plasma. Type of data set: biochemical.
Another data set has as its system PT in human plasma. Kind of data set: Prothrombin time in human plasma. It counts as biochemical. As to conditions: 0–37.5 µM. In outline: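 Human citrated plasma (pooled volunteer plasma or purchased) was incubated with test compound (0–37.5 µM) for 3 min at 37°C. It was then mixed with thromboplastin, and clotting time was measured at 37°C on an automated coagulometer.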

The test system of data set [6] is New Zealand White rabbits. Kind of data set: Gum bleeding time in rabbits. Type of data set: in vivo. As to conditions: rabbit; intravenous asundexian. Put shortly: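 Male New Zealand White rabbits (2.7–3.0 kg) were under ketamine/xylazine anaesthesia during the arterial FeCl₂‑injury thrombosis experiment. Test compound was given i.v., alone or with aspirin plus ticagrelor. Ear bleeding time and, by an equivalent technique, gum‑mucosa bleeding time were recorded as the time at which bleeding stopped.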

In data set [7] the target is T1, FXIa (Oryctolagus cuniculus, UniProt G1SSQ6). The data set is described as follows: Ex vivo FXIa inhibition in the arterial FeCl2-injury rabbit model. The following applies: mean (± SD) vs control group. In outline:
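Anaesthetised male New Zealand White rabbits received oral test compound in the arterial FeCl₂‑injury model. Citrated blood was drawn at the start of the thrombosis experiment, centrifuged at 2500 ×g for 10 min at 4°C, and stored at −20°C. FXIa activity was measured by kaolin/cephalin activation (3 min, 37°C), then 400 µM AMC substrate plus 5.6 µM kallikrein inhibitor. The fluorescence slope over the first 5 min was compared with controls.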

Data set [8] deals with New Zealand White rabbits. Kind of data set: Venous thrombosis. Type of data set: in vivo. The following applies: rabbit jugular vein FeCl2. Put shortly: (§2)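 Male New Zealand White rabbits (2.7–3.0 kg) were anaesthetised with ketamine/xylazine, with the femoral artery and vein cannulated. Thirty min after i.v. dosing, the jugular vein was exposed to FeCl₂ (13% in 100 µl water) on filter paper for 5 min. After a further 30 min the injured vein was excised and the thrombus weighed. Ear bleeding time was recorded as the time bleeding stopped.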

In data set [9] the test system is New Zealand White rabbits. The data set is described as follows: Ear bleeding time in the venous FeCl2-injury rabbit model. Type of data set: in vivo. As to conditions: asundexian 0.6, 2, or 6 mg/kg iv, any dose group. In outline: as §2
In data set [10] the test system is New Zealand White rabbits. The data set is described as follows: Rabbit liver-injury bleeding model. It counts as in vivo. Put shortly: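 Male New Zealand White rabbits (2.5–3.3 kg) were anaesthetised with ketamine/xylazine and kept at 37°C. A 1 × 1 cm triangular wedge was cut from the liver edge. Pre‑weighed swabs were applied at 30‑s intervals for up to 30 min to give bleeding time and blood loss.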

Data set [11] deals with APTT in rabbit plasma. Kind of data set: Ex vivo APTT in the rabbit liver-injury model.
The next data set deals with PT in rabbit plasma. Kind of data set: Ex vivo PT in the rabbit liver-injury model.
Data set [12] concerns New Zealand White rabbits. The data set is described as follows: Arterio-venous shunt model in rabbits, prevention protocol. As to conditions: rabbit AV shunt; for Thrombus weight: mean (± SEM), control 14.8 (± 2) mg. Type of data set: in vivo. In outline:
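Male New Zealand White rabbits (2.7–3.0 kg) were anaesthetised with ketamine/xylazine (i.m. bolus, then ear‑vein infusion). A shunt joined the right carotid artery to the left jugular vein through a 4 cm polyethylene tube holding a 6 cm nylon‑wire loop. An i.v. bolus (0.3, 1 or 3 mg/kg) was given 10 min before opening. After 15 min the wire and thrombus were removed and weighed.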

Data set [13] concerns New Zealand White rabbits. Kind of data set: Arterio-venous shunt model in rabbits, intervention protocol. The following applies: rabbit AV shunt. Type of data set: in vivo. Put shortly:
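Anaesthetised male New Zealand White rabbits (2.7–3.0 kg, ketamine/xylazine) carried a carotid‑artery to jugular‑vein shunt: a 4 cm polyethylene tube with a 6 cm nylon‑wire loop. Test compound was given as an i.v. bolus (1 or 5 mg/kg) via the femoral vein 10 min after the shunt was opened. The shunt ran 30 min, then the wire and attached thrombus were weighed.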

The subject of data set [14] is New Zealand White rabbits. Kind of data set: Ear bleeding time in the AV shunt model, prevention protocol. Type of data set: in vivo. As to conditions: rabbit AV shunt, any dose (0.3, 1, 3 mg/kg iv) or time point.
The target in data set [15] is T1, FXIa. Kind of data set: Ex vivo FXIa activity in the AV shunt model. The following applies: rabbit AV shunt; preventative and interventional iv treatment.
For data set [16] the following is noted: cited from earlier work.
Setting [17] is: apixaban 1 mg/kg iv + aspirin + ticagrelor.
[18] abbreviates: apixaban 3 mg/kg iv + aspirin + ticagrelor.
[19] abbreviates: dabigatran high dose (1 mg/kg iv).
Where [20] appears, read: dabigatran low dose (0.3 mg/kg iv).

“Also recorded” adds a separate entry of the source.

T1 sequence (G1SSQ6 19-624): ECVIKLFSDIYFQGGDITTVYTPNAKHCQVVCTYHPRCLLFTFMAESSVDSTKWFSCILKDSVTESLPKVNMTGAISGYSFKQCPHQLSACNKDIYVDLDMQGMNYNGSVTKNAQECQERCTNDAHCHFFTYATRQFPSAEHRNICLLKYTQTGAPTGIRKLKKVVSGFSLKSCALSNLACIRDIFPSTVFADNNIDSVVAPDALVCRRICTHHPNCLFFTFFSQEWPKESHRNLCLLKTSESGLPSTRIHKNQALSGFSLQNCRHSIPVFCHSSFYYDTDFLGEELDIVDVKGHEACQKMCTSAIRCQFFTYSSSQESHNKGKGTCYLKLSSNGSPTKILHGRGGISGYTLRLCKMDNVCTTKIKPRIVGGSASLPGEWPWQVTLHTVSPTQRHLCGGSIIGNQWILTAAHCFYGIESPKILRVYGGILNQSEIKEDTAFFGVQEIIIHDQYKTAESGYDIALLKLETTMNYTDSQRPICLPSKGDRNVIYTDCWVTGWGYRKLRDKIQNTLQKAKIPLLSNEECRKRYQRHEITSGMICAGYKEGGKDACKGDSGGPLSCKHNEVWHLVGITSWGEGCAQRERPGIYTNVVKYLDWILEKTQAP

In the case of `COc1ccc(-n2nc(C(N)=O)c3c2C(=O)N(c2ccc(N4CCCCC4=O)cc2)CC3)cc1` [apixaban, 1‐(4‐methoxyphenyl)‐7‐oxo‐6‐(4‐(2‐oxopiperidin‐1‐yl)phenyl)‐4,5,6,7‐tetrahydro‐1H ‐pyrazolo[3,4‐c]pyridine‐3‐carboxamide, reference compound], the “Additional reduction in thrombus weight on top of aspirin and ticagrelor” value in data set [1] (setting [17]) was found to be 46%; in data set [1] (setting [18]), 83%. Besides, the entries for the “Increase of ear bleeding time vs aspirin and ticagrelor alone” value in data set [2] (setting [17]) and in data set [2] (setting [18]) were 2.8 fold and 6.6 fold, respectively.

With `CC[C@@H](C(=O)Nc1ccc(C(N)=O)c(F)c1)n1cc(OC)c(-c2cc(Cl)ccc2-n2cc(C(F)(F)F)nn2)cc1=O` [asundexian], the “APTT prolongation, EC150” value in the data set with APTT in rabbit plasma [3] was 1.50 µM; with APTT in dog plasma it was 1.59 µM; in the data set on APTT in pig plasma it was 0.51 µM; in [4], 2.13 µM; in the data set on APTT in mouse plasma, above 12.5 µM; with APTT in rat plasma, above 12.5 µM. Further, in [5], the “Effect on APTT” value is reported as “prolonged”. Further, the “Effect on PT” value with PT in human plasma is recorded as “little to no effect”; in the data set on PT in rabbit plasma (asundexian 6 and 12 mg/kg iv), “no effect”. Besides, the “Thrombus weight reduction vs control” value stood at 25% in data set [1] (asundexian 0.6 mg/kg iv bolus); 88% in data set [1] (asundexian 20 mg/kg iv bolus); 30% in [1] (oral 10 mg/kg, 2 h before, P < .05); 91% in [1] (oral 30 mg/kg, 2 h before, P < .001); 25% in data set [8] (asundexian 0.6 mg/kg iv); 74% in [8] (asundexian 2 mg/kg iv). For the same molecule, the “Thrombus weight reduction vs control” value is recorded as 90% in data set [8] (asundexian 6 mg/kg iv); 14% in [12] (0.3 mg/kg iv); 59% in [12] (1 mg/kg iv, P < .01); 71% in data set [12] (3 mg/kg iv, P < .001); 33% in data set [13] (1 mg/kg iv, P < .05); 62% in data set [13] (5 mg/kg iv, P < .001). Moreover, the “Additional reduction in thrombus weight on top of aspirin and ticagrelor” value was found to be 32% in [1] (asundexian 2 mg/kg iv + aspirin + ticagrelor), 70% in [1] (asundexian 6 mg/kg iv + aspirin + ticagrelor) and 98% in [1] (asundexian 12 mg/kg iv + aspirin + ticagrelor). The “Ear bleeding time vs aspirin and ticagrelor alone” value in [2] (asundexian iv + aspirin + ticagrelor) is “did not further increase”. Further, the “Ear bleeding time vs control” value in data set [2] (oral asundexian 10 mg/kg and 30 mg/kg) is on record as “no prolongation”; in [2] (prophylactic intravenous asundexian 0.6-20 mg/kg) it was “no increase”. In addition, the Gum bleeding time entry in data set [6] is recorded as “no increase”. Besides, the “Reduction of FXIa activity ex vivo” value on FXIa [7] (oral 10 mg/kg) is recorded as 17% (± 22%); on FXIa [7] (oral 30 mg/kg), 44% (± 29%). In addition, the Ear bleeding time entry in [9] was “No ear bleeding time prolongation”. Besides, the “Bleeding time vs controls” value in data set [10] (asundexian 6 and 12 mg/kg iv) is given as “neither 6 nor 12 mg/kg asundexian led to any significant effect; also recorded: no significant effect”. Also, the “Blood loss vs controls” value in data set [10] (asundexian 6 and 12 mg/kg iv) is “neither 6 nor 12 mg/kg asundexian led to any significant effect; also recorded: no significant effect”. Besides, the APTT increase in the data set on APTT in rabbit plasma [11] (asundexian high dose (12 mg/kg iv)) is given as 2.3 fold; in the data set with APTT in rabbit plasma [11] (asundexian low dose (6 mg/kg iv)) it was 1.7 fold. Also, the Thrombus weight in data set [12] (1 mg/kg iv) is reported as 6.1 (± 0.9) mg; in data set [12] (3 mg/kg iv), 4.3 (± 0.5) mg; in data set [13] (5 mg/kg iv, mean (± SEM), control 36.7 (± 3.2) mg) it was 14.0 (± 3.5) mg. Also, the “Bleeding times following ear incision” value in data set [14] is reported as “not prolonged”. The “Ex vivo FXIa activity” value at FXIa [15] is “reduced FXIa activity”.

Turning to `[H]/N=C(/N)c1ccc(NCc2nc3cc(C(=O)N(CCC(=O)O)c4ccccn4)ccc3n2C)cc1` [dabigatran, reference compound], in data set [10] (dabigatran 0.3 mg/kg iv, control mean 5.7 min (340 s)), the “Increase of bleeding time vs controls” value is on record as “approximately 5 fold”. The molecule also returned a Bleeding time in data set [10] (dabigatran 1 mg/kg iv, maximum observation period 30 min) above 30 min. Besides, the figures for the APTT increase in the data set with APTT in rabbit plasma [11] (setting [19]) and with APTT in rabbit plasma [11] (setting [20]) were 2.2 fold and 1.4 fold, respectively. Besides, the results for the PT increase in the data set with PT in rabbit plasma (setting [19]) and with PT in rabbit plasma (setting [20]) were 1.7 fold and 1.1 fold, respectively.

For the molecule `O=C(NC[C@H]1CN(c2ccc(N3CCOCC3=O)cc2)C(=O)O1)c1ccc(Cl)s1` [rivaroxaban, reference compound], the “Thrombus weight reduction (mean)” value was determined as 51% in [1] (rivaroxaban iv 0.08 mg/kg +0.09 mg/kg/hour) and 77% in [1] (rivaroxaban iv 0.24 mg/kg +0.27 mg/kg/hour). Besides, the “Ear bleeding time vs control” value in data set [2] (rivaroxaban iv bolus + infusion, significant for the higher dose) was “prolonged”.

Take “Osocimab: fully human IgG1 antibody targeting coagulation factor XIa”: the mean elimination half-life in data set [16] was 30 to 44 days.

B1: abelacimab: FXI antibody, dual inhibitor of factor XI and factor XIa (antibody, chains of the INN, looked up, V domains shown)
VH: QVQLLESGGGLVQPGGSLRLSCAASGFTFSTAAMSWVRQAPGKGLEWVSGISGSGSSTYYADSVKGRFTISRDNSKNTLYLQMNSLRAEDTAVYYCARELSYLYSGYYFDYWGQGTLVTVSS
VL: QSVLTQPPSASGTPGQRVTISCSGSSSNIGSNDVSWYQQLPGTAPKLLIYKNYNRPSGVPDRFSGSKSGTSASLAISGLQSEDEADYYCSAWDQRQFDVVFGGGTKLTVL
Consider B1, for which the elimination half-life in data set [16] was 25 to 30 days.
